# Test system: U2OS
# Experiment: Multiplex assay against U2OS
# Type: toxicity, cell-based
# Conditions: human
# How it was run: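 Compound was added to live cells that had been stained at seeding with Hoechst33342, BioTracker Green Microtubule Cytoskeleton Dye, MitoTracker Red and Annexin V Alexa Fluor 680, and imaging followed on a CQ1 microscope at 37°C and 5% CO2. CellPathfinder machine-learning gating divided cells into Hoechst high-intensity objects or normal cells, normal cells into healthy, pyknosed or fragmented nuclei, and pyknosed cells into mitotic or apoptotic. Tubulin, mitochondrial-mass and membrane-permeability phenotypes are per cents of healthy-nucleus cells.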
# [1] = 12 h, 1 µM, compound concentration 1 uM, replicate 1
# [2] = 12 h, 1 µM, compound concentration 1 uM, replicate 2
# [3] = 12 h, 10 µM, compound concentration 10 uM, replicate 1
# [4] = 12 h, 10 µM, compound concentration 10 uM, replicate 2
# [5] = 24 h, 1 µM, compound concentration 1 uM, replicate 1
# [6] = 24 h, 1 µM, compound concentration 1 uM, replicate 2
# [7] = 24 h, 10 µM, compound concentration 10 uM, replicate 1
# [8] = 24 h, 10 µM, compound concentration 10 uM, replicate 2
# [9] = 48 h, 1 µM, compound concentration 1 uM, replicate 1
# [10] = 48 h, 1 µM, compound concentration 1 uM, replicate 2
# [11] = 48 h, 10 µM, compound concentration 10 uM, replicate 1
# [12] = 48 h, 10 µM, compound concentration 10 uM, replicate 2
structure (smiles),measurement,setting,value
Cc1sc2c(c1C)C(c1ccc(Cl)cc1)=N[C@H](CC(=O)OC(C)(C)C)c1nnc(C)n1-2,Population Apoptotic (%),[1],81%
same,Population Fragmented Nuclei (%),[1],28%
same,Population Healthy Nuclei (%),[1],63%
same,Population Hoechst High Intensity Objects (%),[1],2%
same,Population Membrane Permeable-Phenotype (%),[1],7%
same,Population Mitochondria Different-Phenotype (%),[1],4%
same,Population Mitotic Cells (%),[1],18%
same,Population Normal (%),[1],97%
same,Population Pyknosed Nuclei (%),[1],8%
same,Population Tubulin-Different-Phenotype (%),[1],4%
same,Total Cell Count,[1],256
same,Population Apoptotic (%),[2],71%
same,Population Fragmented Nuclei (%),[2],16%
same,Population Healthy Nuclei (%),[2],77%
same,Population Hoechst High Intensity Objects (%),[2],4%
same,Population Mitochondria Different-Phenotype (%),[2],2%
same,Population Mitotic Cells (%),[2],28%
same,Population Normal (%),[2],95%
same,Population Pyknosed Nuclei (%),[2],6%
same,Total Cell Count,[2],120
same,Population Apoptotic (%),[3],51%
same,Population Fragmented Nuclei (%),[3],32%
same,Population Healthy Nuclei (%),[3],56%
same,Population Hoechst High Intensity Objects (%),[3],2%
same,Population Membrane Permeable-Phenotype (%),[3],42%
same,Population Mitochondria Different-Phenotype (%),[3],35%
same,Population Mitotic Cells (%),[3],48%
same,Population Normal (%),[3],97%
same,Population Pyknosed Nuclei (%),[3],11%
same,Population Tubulin-Different-Phenotype (%),[3],39%
same,Total Cell Count,[3],240
same,Population Apoptotic (%),[4],90%
same,Population Fragmented Nuclei (%),[4],22%
same,Population Healthy Nuclei (%),[4],68%
same,Population Hoechst High Intensity Objects (%),[4],0%
same,Population Membrane Permeable-Phenotype (%),[4],13%
same,Population Mitochondria Different-Phenotype (%),[4],24%
same,Population Mitotic Cells (%),[4],10%
same,Population Normal (%),[4],100%
same,Population Pyknosed Nuclei (%),[4],8%
same,Population Tubulin-Different-Phenotype (%),[4],11%
same,Total Cell Count,[4],118
same,Population Apoptotic (%),[5],77%
same,Population Fragmented Nuclei (%),[5],22%
same,Population Healthy Nuclei (%),[5],69%
same,Population Hoechst High Intensity Objects (%),[5],0%
same,Population Membrane Permeable-Phenotype (%),[5],5%
same,Population Mitochondria Different-Phenotype (%),[5],1%
same,Population Mitotic Cells (%),[5],22%
same,Population Normal (%),[5],99%
same,Population Pyknosed Nuclei (%),[5],7%
same,Population Tubulin-Different-Phenotype (%),[5],1%
same,Total Cell Count,[5],280
same,Population Apoptotic (%),[6],75%
same,Population Fragmented Nuclei (%),[6],20%
same,Population Healthy Nuclei (%),[6],70%
same,Population Hoechst High Intensity Objects (%),[6],3%
same,Population Mitochondria Different-Phenotype (%),[6],2%
same,Population Mitotic Cells (%),[6],25%
same,Population Normal (%),[6],96%
same,Population Pyknosed Nuclei (%),[6],8%
same,Population Tubulin-Different-Phenotype (%),[6],2%
same,Total Cell Count,[6],149
same,Population Apoptotic (%),[7],83%
same,Population Fragmented Nuclei (%),[7],29%
same,Population Healthy Nuclei (%),[7],57%
same,Population Hoechst High Intensity Objects (%),[7],2%
same,Population Membrane Permeable-Phenotype (%),[7],17%
same,Population Mitochondria Different-Phenotype (%),[7],17%
same,Population Mitotic Cells (%),[7],16%
same,Population Normal (%),[7],97%
same,Population Pyknosed Nuclei (%),[7],13%
same,Population Tubulin-Different-Phenotype (%),[7],8%
same,Total Cell Count,[7],280
same,Population Apoptotic (%),[8],76%
same,Population Fragmented Nuclei (%),[8],24%
same,Population Healthy Nuclei (%),[8],65%
same,Population Hoechst High Intensity Objects (%),[8],0%
same,Population Membrane Permeable-Phenotype (%),[8],7%
same,Population Mitochondria Different-Phenotype (%),[8],25%
same,Population Mitotic Cells (%),[8],23%
same,Population Normal (%),[8],99%
same,Population Pyknosed Nuclei (%),[8],10%
same,Population Tubulin-Different-Phenotype (%),[8],3%
same,Total Cell Count,[8],130
same,Population Apoptotic (%),[9],77%
same,Population Fragmented Nuclei (%),[9],20%
same,Population Healthy Nuclei (%),[9],72%
same,Population Hoechst High Intensity Objects (%),[9],1%
same,Population Membrane Permeable-Phenotype (%),[9],5%
same,Population Mitochondria Different-Phenotype (%),[9],2%
same,Population Mitotic Cells (%),[9],22%
same,Population Normal (%),[9],98%
same,Population Pyknosed Nuclei (%),[9],6%
same,Population Tubulin-Different-Phenotype (%),[9],2%
same,Total Cell Count,[9],415
same,Population Apoptotic (%),[10],96%
same,Population Fragmented Nuclei (%),[10],21%
same,Population Healthy Nuclei (%),[10],64%
same,Population Hoechst High Intensity Objects (%),[10],3%
same,Population Membrane Permeable-Phenotype (%),[10],7%
same,Population Mitochondria Different-Phenotype (%),[10],7%
same,Population Mitotic Cells (%),[10],3%
same,Population Normal (%),[10],96%
same,Population Pyknosed Nuclei (%),[10],14%
same,Population Tubulin-Different-Phenotype (%),[10],5%
same,Total Cell Count,[10],228
same,Population Apoptotic (%),[11],86%
same,Population Fragmented Nuclei (%),[11],23%
same,Population Healthy Nuclei (%),[11],57%
same,Population Hoechst High Intensity Objects (%),[11],2%
same,Population Membrane Permeable-Phenotype (%),[11],11%
same,Population Mitochondria Different-Phenotype (%),[11],7%
same,Population Mitotic Cells (%),[11],13%
same,Population Normal (%),[11],97%
same,Population Pyknosed Nuclei (%),[11],18%
same,Population Tubulin-Different-Phenotype (%),[11],5%
same,Total Cell Count,[11],342
same,Population Apoptotic (%),[12],89%
same,Population Fragmented Nuclei (%),[12],20%
same,Population Healthy Nuclei (%),[12],68%
same,Population Hoechst High Intensity Objects (%),[12],1%
same,Population Mitochondria Different-Phenotype (%),[12],8%
same,Population Mitotic Cells (%),[12],10%
same,Population Normal (%),[12],98%
same,Population Pyknosed Nuclei (%),[12],11%
same,Population Tubulin-Different-Phenotype (%),[12],3%
same,Total Cell Count,[12],174
Nc1nc(-c2ccco2)c2cnn(Cc3ccccc3F)c2n1,Population Apoptotic (%),[1],82%
same,Population Fragmented Nuclei (%),[1],23%
same,Population Healthy Nuclei (%),[1],68%
same,Population Hoechst High Intensity Objects (%),[1],1%
same,Population Membrane Permeable-Phenotype (%),[1],4%
same,Population Mitochondria Different-Phenotype (%),[1],2%
same,Population Mitotic Cells (%),[1],17%
same,Population Normal (%),[1],98%
same,Population Pyknosed Nuclei (%),[1],8%
same,Population Tubulin-Different-Phenotype (%),[1],3%
same,Total Cell Count,[1],280
same,Population Apoptotic (%),[2],92%
same,Population Healthy Nuclei (%),[2],64%
same,Population Hoechst High Intensity Objects (%),[2],0%
same,Population Membrane Permeable-Phenotype (%),[2],12%
same,Population Mitochondria Different-Phenotype (%),[2],5%
same,Population Mitotic Cells (%),[2],7%
same,Population Normal (%),[2],99%
same,Population Pyknosed Nuclei (%),[2],12%
same,Population Tubulin-Different-Phenotype (%),[2],8%
same,Total Cell Count,[2],109
same,Population Apoptotic (%),[3],87%
same,Population Fragmented Nuclei (%),[3],41%
same,Population Healthy Nuclei (%),[3],45%
same,Population Hoechst High Intensity Objects (%),[3],5%
same,Population Membrane Permeable-Phenotype (%),[3],10%
same,Population Mitochondria Different-Phenotype (%),[3],4%
same,Population Mitotic Cells (%),[3],12%
same,Population Normal (%),[3],94%
same,Population Pyknosed Nuclei (%),[3],12%
same,Population Tubulin-Different-Phenotype (%),[3],7%
same,Total Cell Count,[3],197
same,Population Apoptotic (%),[4],77%
same,Population Fragmented Nuclei (%),[4],20%
same,Population Healthy Nuclei (%),[4],72%
same,Population Hoechst High Intensity Objects (%),[4],0%
same,Population Membrane Permeable-Phenotype (%),[4],5%
same,Population Mitochondria Different-Phenotype (%),[4],5%
same,Population Mitotic Cells (%),[4],22%
same,Population Normal (%),[4],99%
same,Population Pyknosed Nuclei (%),[4],7%
same,Population Tubulin-Different-Phenotype (%),[4],1%
same,Total Cell Count,[4],125
same,Population Apoptotic (%),[5],96%
same,Population Fragmented Nuclei (%),[5],19%
same,Population Healthy Nuclei (%),[5],70%
same,Population Hoechst High Intensity Objects (%),[5],1%
same,Population Membrane Permeable-Phenotype (%),[5],4%
same,Population Mitochondria Different-Phenotype (%),[5],1%
same,Population Mitotic Cells (%),[5],3%
same,Population Normal (%),[5],98%
same,Population Pyknosed Nuclei (%),[5],9%
same,Population Tubulin-Different-Phenotype (%),[5],2%
same,Total Cell Count,[5],332
same,Population Apoptotic (%),[6],84%
same,Population Fragmented Nuclei (%),[6],18%
same,Population Healthy Nuclei (%),[6],71%
same,Population Hoechst High Intensity Objects (%),[6],4%
same,Population Membrane Permeable-Phenotype (%),[6],10%
same,Population Mitochondria Different-Phenotype (%),[6],3%
same,Population Mitotic Cells (%),[6],15%
same,Population Normal (%),[6],95%
same,Population Pyknosed Nuclei (%),[6],10%
same,Population Tubulin-Different-Phenotype (%),[6],8%
same,Total Cell Count,[6],127
same,Population Apoptotic (%),[7],82%
same,Population Fragmented Nuclei (%),[7],38%
same,Population Healthy Nuclei (%),[7],53%
same,Population Hoechst High Intensity Objects (%),[7],5%
same,Population Membrane Permeable-Phenotype (%),[7],7%
same,Population Mitochondria Different-Phenotype (%),[7],3%
same,Population Mitotic Cells (%),[7],17%
same,Population Normal (%),[7],94%
same,Population Pyknosed Nuclei (%),[7],7%
same,Population Tubulin-Different-Phenotype (%),[7],5%
same,Total Cell Count,[7],230
same,Population Apoptotic (%),[8],90%
same,Population Fragmented Nuclei (%),[8],19%
same,Population Healthy Nuclei (%),[8],73%
same,Population Hoechst High Intensity Objects (%),[8],1%
same,Population Membrane Permeable-Phenotype (%),[8],5%
same,Population Mitochondria Different-Phenotype (%),[8],0%
same,Population Mitotic Cells (%),[8],9%
same,Population Normal (%),[8],98%
same,Population Tubulin-Different-Phenotype (%),[8],4%
same,Total Cell Count,[8],157
same,Population Apoptotic (%),[9],94%
same,Population Fragmented Nuclei (%),[9],17%
same,Population Healthy Nuclei (%),[9],74%
same,Population Hoechst High Intensity Objects (%),[9],1%
same,Population Membrane Permeable-Phenotype (%),[9],2%
same,Population Mitochondria Different-Phenotype (%),[9],2%
same,Population Mitotic Cells (%),[9],5%
same,Population Normal (%),[9],98%
same,Population Pyknosed Nuclei (%),[9],7%
same,Population Tubulin-Different-Phenotype (%),[9],2%
same,Total Cell Count,[9],462
same,Population Apoptotic (%),[10],95%
same,Population Fragmented Nuclei (%),[10],16%
same,Population Healthy Nuclei (%),[10],67%
same,Population Hoechst High Intensity Objects (%),[10],6%
same,Population Membrane Permeable-Phenotype (%),[10],5%
same,Population Mitochondria Different-Phenotype (%),[10],5%
same,Population Mitotic Cells (%),[10],4%
same,Population Normal (%),[10],93%
same,Population Pyknosed Nuclei (%),[10],15%
same,Population Tubulin-Different-Phenotype (%),[10],1%
same,Total Cell Count,[10],141
same,Population Apoptotic (%),[11],95%
same,Population Fragmented Nuclei (%),[11],37%
same,Population Healthy Nuclei (%),[11],51%
same,Population Hoechst High Intensity Objects (%),[11],11%
same,Population Membrane Permeable-Phenotype (%),[11],17%
same,Population Mitochondria Different-Phenotype (%),[11],6%
same,Population Mitotic Cells (%),[11],4%
same,Population Normal (%),[11],88%
same,Population Pyknosed Nuclei (%),[11],10%
same,Population Tubulin-Different-Phenotype (%),[11],11%
same,Total Cell Count,[11],252
same,Population Apoptotic (%),[12],86%
same,Population Fragmented Nuclei (%),[12],23%
same,Population Healthy Nuclei (%),[12],69%
same,Population Hoechst High Intensity Objects (%),[12],2%
same,Population Membrane Permeable-Phenotype (%),[12],12%
same,Population Mitotic Cells (%),[12],13%
same,Population Normal (%),[12],97%
same,Population Pyknosed Nuclei (%),[12],7%
same,Population Tubulin-Different-Phenotype (%),[12],6%
same,Total Cell Count,[12],196

# Source: ChEMBL document CHEMBL5058577, “EUbOPEN Chemogenomics Library 2 (Multiplex)” (2022)
